Values after ≈ are worked out from the molar mass of the structure shown.
How the values were obtained:
[1] = WHO-TDR: Cytotoxicity; type: toxicity, cell-based; conditions: human, MRC5 cells
[2] = tested on: Plasmodium falciparum K1; experiment: WHO-TDR: Malaria; type: functional, organism-based, Homo sapiens; conditions: Erythrocyte
Method in brief: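 Antiplasmodial potency, expressed as IC50, was measured in a whole-organism assay on intra-erythrocytic Plasmodium falciparum K1 in human red blood cells. The screened library held 10,000 diverse compounds from Life Chemicals.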

[3] = tested on: Trypanosoma cruzi; experiment: WHO-TDR: Chagas disease; type: functional, organism-based, Homo sapiens; conditions: MRC5
Method in brief: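 Whole-organism screen of a 10,000-compound diverse library from Life Chemicals, filtered for drug-likeness and reactive groups, against intracellular amastigotes of Trypanosoma cruzi Tulahuen CL2 beta-galactosidase strain grown in MRC-5SV2 human lung fibroblast host cells. The assay followed previously published standard procedures, with a reference drug as positive control. Antiparasitic potency is reported as IC50.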

[4] = tested on: Trypanosoma brucei brucei; experiment: WHO-TDR: Human African Trypanosomiasis (HAT); type: functional, organism-based; conditions: Squib-427
Method in brief: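 Antiparasitic potency is reported as IC50. The screen covered 10,000 compounds from a diverse Life Chemicals library, filtered for drug-likeness and reactive groups, tested on whole bloodstream-form Trypanosoma brucei of the Squib 427 strain.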

[5] = tested on: Leishmania infantum; experiment: WHO-TDR: Leishmaniasis; type: functional, organism-based, Mus musculus; conditions: Macrophage
Method in brief: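 Antiparasitic potency, reported as IC50, was measured against intracellular Leishmania infantum amastigotes. The parasite strain was MHOM/MA(BE)/67, and murine peritoneal macrophages served as host cells for the screen of a 10,000-compound diverse library from Life Chemicals.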

[6] = tested on: Schistosoma mansoni; experiment: WHO-TDR: Schistosomiasis; type: functional; set-up: concentration or dose not given beside the values
Method in brief: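 Activity appears as percent inhibition and as IC50. The underlying screen tested a diverse library of 10,000 compounds, supplied by Life Chemicals, on whole larval and/or adult worms of the Puerto Rican strain of Schistosoma mansoni.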

[7] = tested on: Onchocerca ochengi; experiment: WHO-TDR: Onchocerciasis; type: functional; set-up: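 at 12.5 µM on microfilariae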
Method in brief: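 Following previously published standard procedures, with reference drugs as positive controls, a diverse Life Chemicals library was tested on whole Onchocerca ochengi or Onchocerca lienalis microfilariae. The library held 10,000 compounds filtered for drug-likeness and reactive groups. Activity is recorded both as percent inhibition and as IC50.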

[8] = tested on: Brugia malayi; experiment: WHO-TDR: Lymphatic Filariasis; type: functional; set-up: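 tested at 10 µM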
Method in brief: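 Following previously published standard procedures, compounds were tested on whole Brugia malayi microfilariae, with reference drugs as positive controls. They came from a diverse Life Chemicals collection of 10,000 compounds filtered for drug-likeness and reactive groups. Results appear as percent inhibition and as IC50.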

IC50 [2] [µg/mL] | IC50 [4] [µg/mL] | IC50 [5] [µg/mL] | Structure (SMILES) | IC50 [1] [µg/mL] | IC50 [3] [µg/mL] | % Inhibition [6] [%] | % Inhibition [7] [%] | % Inhibition [8] [%]
9.31 (≈ 30 µM) | > 9.31 | > 9.31 | OCc1cnc(SCc2ccccc2)n1Cc1ccccc1 | > 9.31 | > 9.31 | 0 | 100 | 25
> 8.51 | > 8.51 | > 8.51 | CSc1ccccc1NC(=O)c1ccc(Cl)s1 | > 8.51 | > 8.51 | 0 | 100 | 25
> 13.1 | 4.84 (≈ 11.1 µM) | > 13.1 | O=C(CSc1ncc(CO)n1Cc1ccc(Cl)cc1)NCc1ccccc1Cl | > 13.1 | 4.39 (≈ 10.1 µM) | 0 | 100 | 25
4.83 (≈ 12.2 µM) | > 11.9 | > 11.9 | O=C(CSC1=Nc2cccnc2Nc2ccccc21)Nc1ccc(F)c(F)c1 | > 11.9 | > 11.9 | 0 | 100 | 0
13.3 (≈ 30 µM) | > 13.3 | > 13.3 | O=C(CSC1=Nc2cccnc2Nc2ccccc21)Nc1ccc(OC(F)(F)F)cc1 | > 13.3 | > 13.3 | 0 | 100 | 0
> 11.6 | > 11.6 | > 11.6 | O=S(=O)(NCC(c1cccs1)N1CCOCC1)c1ccc(Cl)cc1 (stereo not given) | > 11.6 | > 11.6 | 0 | 100 | 0
> 11.8 | > 11.8 | > 11.8 | O=S(=O)(NCC(c1cccs1)N1CCOCC1)c1ccc(Cl)s1 (stereo not given) | > 11.8 | > 11.8 | 0 | 100 | 0
> 10.9 | 3.44 (≈ 9.49 µM) | > 10.9 | CN(C)C(CNS(=O)(=O)c1ccc(Cl)s1)c1ccc(F)cc1 (stereo not given) | > 10.9 | > 10.9 | 0 | 100 | 0
> 11.3 | 2.99 (≈ 7.95 µM) | > 11.3 | CN(C)C(CNS(=O)(=O)c1ccc2c(c1)CCCC2)c1ccc(F)cc1 (stereo not given) | > 11.3 | 4.67 (≈ 12.4 µM) | 0 | 100 | 0
> 12.5 | > 12.5 | > 12.5 | COc1ccc(C(CNS(=O)(=O)c2ccc(Cl)s2)N2CCOCC2)cc1 (stereo not given) | > 12.5 | > 12.5 | 0 | 100 | 0
> 12 | 4.02 (≈ 10.1 µM) | > 12 | COc1ccc(S(=O)(=O)NCC(c2cccc3ccccc23)N(C)C)cc1C (stereo not given) | > 12 | > 12 | 0 | 100 | 0
8.79 (≈ 20.7 µM) | 4.12 (≈ 9.71 µM) | > 12.7 | Cc1ccc(S(=O)(=O)NCC(c2cccc3ccccc23)N2CCOCC2)cc1C (stereo not given) | > 12.7 | 4.18 (≈ 9.85 µM) | 0 | 100 | 25
> 12.2 | > 12.2 | > 12.2 | O=C(NCCOc1ccc(-c2ccc(F)cc2)nn1)c1cccc(C(F)(F)F)c1 | > 12.2 | > 12.2 | 0 | 100 | 25
> 12.5 | > 12.5 | > 12.5 | Cc1ccc(Cn2c(CO)cnc2SCC(=O)Nc2cccc3ccccc23)cc1 | > 12.5 | > 12.5 | 0 | 100 | 25
> 13.7 | > 13.7 | > 13.7 | CCOC(=O)c1ccccc1NC(=O)CSc1ncc(CO)n1Cc1ccc(OC)cc1 | > 13.7 | > 13.7 | 0 | 100 | 25
> 16 | > 16 | > 16 | O=C(C1CCN(S(=O)(=O)c2cccs2)CC1)N(Cc1cccnc1)c1nc2c(F)cc(F)cc2s1 | > 10.9 | 0.535 (≈ 1 µM) | 0 | 0 | 25
0.637 (≈ 1.64 µM) | 0.378 (≈ 0.971 µM) | 0.313 (≈ 0.804 µM) | Cc1ccc(-n2ncc3c(=O)[nH]c(-n4nc(C)cc4NC(=O)C4CC4)nc32)cc1 | 0.591 (≈ 1.52 µM) | 0.214 (≈ 0.55 µM) | 0 | 100 | 0
> 12 | 4.02 (≈ 10.1 µM) | > 12 | CS(=O)(=O)c1ccccc1C(=O)Nc1nc(-c2cc3ccccc3o2)cs1 | 5.25 (≈ 13.2 µM) | 4.3 (≈ 10.8 µM) | 0 | 100 | 0
> 11.1 | > 11.1 | > 11.1 | CSc1cccc2sc(N3CCN(C(=O)c4ccccc4)CC3)nc12 | > 11.1 | 4.19 (≈ 11.3 µM) | 0 | 100 | 0
> 14.9 | > 14.9 | > 14.9 | CSc1ccc2nc(N(Cc3cccnc3)C(=O)c3ccc(C(=O)c4ccccc4)cc3)sc2c1 | > 14.9 | 0.874 (≈ 1.76 µM) | 0 | 0 | 0
0.145 (≈ 0.324 µM) | > 13.4 | > 13.4 | CSc1ccc2nc(N(Cc3cccnc3)C(=O)c3ccc(C(C)(C)C)cc3)sc2c1 | 7.16 (≈ 16 µM) | 0.556 (≈ 1.24 µM) | 0 | 25 | 0
4.49 (≈ 8.71 µM) | > 15.5 | > 15.5 | CS(=O)(=O)c1ccc2nc(N(Cc3cccnc3)C(=O)c3cccc(Oc4ccccc4)c3)sc2c1 | > 15.5 | 0.275 (≈ 0.533 µM) | 0 | 0 | 0
> 14.2 | > 14.2 | 4.6 (≈ 9.71 µM) | CS(=O)(=O)c1ccc2nc(N(Cc3cccnc3)C(=O)c3ccc4ccccc4c3)sc2c1 | > 14.2 | 0.225 (≈ 0.475 µM) | 0 | 0 | 0
8.28 (≈ 17.6 µM) | > 14.1 | > 14.1 | CSc1cccc(C(=O)N(Cc2cccnc2)c2nc3ccc(S(C)(=O)=O)cc3s2)c1 | > 14.1 | 0.383 (≈ 0.816 µM) | 0 | 0 | 0
> 12.7 | 4.07 (≈ 9.6 µM) | > 12.7 | O=C(Nc1nc2c(s1)CCCC2)C1CCN(S(=O)(=O)c2ccc(F)cc2)CC1 | > 12.7 | 2.79 (≈ 6.58 µM) | 0 | 100 | 0
8.56 (≈ 16.5 µM) | 0.586 (≈ 1.13 µM) | > 15.6 | O=C(Nc1nc(-c2ccc3c(c2)OCCO3)cs1)C1CCN(S(=O)(=O)c2ccc(Cl)cc2)CC1 | 2.74 (≈ 5.28 µM) | 0.697 (≈ 1.34 µM) | 0 | 50 | 0
12.7 (≈ 27.5 µM) | 4.13 (≈ 8.93 µM) | > 13.9 | O=C(Nc1nc(-c2ccccn2)cs1)C1CCN(S(=O)(=O)c2ccc(Cl)cc2)CC1 | > 13.9 | 4.3 (≈ 9.28 µM) | 0 | 100 | 0
> 13.2 | > 13.2 | > 13.2 | Cc1ccc(S(=O)(=O)N2CCC(C(=O)Nc3c(C(N)=O)oc4ccccc34)CC2)cc1 | > 13.2 | > 13.2 | 0 | 100 | 0
1.35 (≈ 3.08 µM) | 4.56 (≈ 10.4 µM) | > 14.2 | O=C(c1ccc2c(c1)OCCO2)N(CCCn1ccnc1)c1nc2c(F)cccc2s1 | 6.23 (≈ 14.2 µM) | 3.6 (≈ 8.22 µM) | 0 | 100 | 0
2.13 (≈ 4.8 µM) | 4.62 (≈ 10.4 µM) | > 14.4 | O=C(CSc1ccc(F)cc1)N(CCCn1ccnc1)c1nc2c(F)cccc2s1 | > 14.4 | 5.11 (≈ 11.5 µM) | 0 | 100 | 0
